Measured values taken from PMC6172068 (Cancer Science, 2018).

What was measured:
[1] = system: FLT3 receptors expressing F691 gatekeeper mutations; details: leukemic cells; cited from earlier work
Urine pharmacokinetics = type: in vivo, Japanese patients
[2] = system: relapsed/refractory (R/R) AML; details: cited from earlier work
[3] = system: FLT3 receptors expressing FLT3-ITD; details: leukemic cells; cited from earlier work
[4] = system: FLT3 receptors expressing FLT3-TKD D835 mutations; details: leukemic cells; cited from earlier work
AXL = details: preclinical studies; cited from earlier work
[5] = system: relapsed/refractory (R/R) acute myeloid leukemia (AML); test: Antileukemic activity; type: in vivo, Japanese patients
Summary of the method: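 Adults (≥18 years) with relapsed/refractory AML took an oral test compound once daily in escalating cohorts (20–300 mg/d). Cycle 0 was a single dose with 2-day observation, followed by 28-day cycles. Marrow aspirates or biopsies were taken at screening, Cycle 1 Day 28, Day 1 of later cycles and end of treatment. CR, CRp and CRi followed International Working Group criteria. The full analysis set was used.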

[6] = Plasma pharmacokinetics after single and multiple doses; type: in vivo, Japanese patients
[7] = system: anaplastic lymphoma kinase; details: preclinical studies; cited from earlier work
[8] = system: leukocyte receptor tyrosine kinase; details: preclinical studies; cited from earlier work
FLT3 = details: preclinical studies; cited from earlier work
[9] = 12-lead electrocardiogram QT interval; type: in vivo, Japanese patients
c-Kit = details: cited from earlier work
[10] = FLT3 mutation-negative patients, Total (n = 11)
[11] = FLT3 mutation-positive patients, 20 mg (n = 1)
[12] = FLT3 mutation-positive patients, 40 mg (n = 1)
[13] = FLT3 mutation-positive patients, 80 mg (n = 1)
[14] = FLT3 mutation-positive patients, 200 mg (n = 2)
[15] = patients with mutated FLT3 (n = 5), 1 patient
[16] = patients with wild-type FLT3 (n = 11), 1 patient
[17] = one patient who received 20 mg/d

For `CCc1nc(C(N)=O)c(Nc2ccc(N3CCC(N4CCN(C)CC4)CC3)c(OC)c2)nc1NC1CCOCC1` [gilteritinib], the “inhibition of FLT3 receptors expressing F691 gatekeeper mutations” value [1] is given as “weak inhibitor”, the “mean percentage of unchanged excreted gilteritinib (urine)” value (Urine pharmacokinetics; after a single dose (data not shown)) is given as no more than 3.6% and the “mean percentage of unchanged excreted gilteritinib (urine)” value (Urine pharmacokinetics; after multiple doses) is given as no more than 13.1%. The “median OS duration” value ([2]; doses ≥80 mg/d) was 31 weeks, the “overall response rate (ORR)” value ([2]; doses ≥80 mg/d) was 52% and the “maximum tolerated dose (MTD)” value ([2]; once-daily oral, R/R AML, USA, Germany and Italy) was 300 mg/day. For the same molecule, the “inhibition of FLT3 receptors expressing FLT3-ITD” value [3] was “strongly inhibited”, the “inhibition of FLT3 receptors expressing FLT3-TKD D835 mutations” value [4] was “strongly inhibited” and the “inhibition of AXL” value (AXL) was “robust inhibitor”. For the same molecule, the CR ([5]; All patients, 20 mg (n = 1)) was 0 n (%, [95% CI]), the “CRc (CR plus CRp plus CRi)” value ([5]; All patients, 20 mg (n = 1)) was 1 (100 [2.5, 100]) n (%, [95% CI]) and the CRi ([5]; All patients, 20 mg (n = 1)) was 1 (100 [2.5, 100]) n (%, [95% CI]). The CRp ([5]; All patients, 20 mg (n = 1)) was 0 n (%, [95% CI]), the “ORR (CRc plus PR)” value ([5]; All patients, 20 mg (n = 1)) was 1 (100 [2.5, 100]) n (%, [95% CI]) and the PR ([5]; All patients, 20 mg (n = 1)) was 0 n (%, [95% CI]). The CR ([5]; All patients, 40 mg (n = 3)) was 0 n (%, [95% CI]), the “CRc (CR plus CRp plus CRi)” value ([5]; All patients, 40 mg (n = 3)) was 0 n (%, [95% CI]) and the CRi ([5]; All patients, 40 mg (n = 3)) was 0 n (%, [95% CI]). For the same molecule, the CRp ([5]; All patients, 40 mg (n = 3)) was 0 n (%, [95% CI]), the CR ([5]; All patients, 80 mg (n = 4)) was 1 (25 [0.6, 80.6]) n (%, [95% CI]) and the “CRc (CR plus CRp plus CRi)” value ([5]; All patients, 80 mg (n = 4)) was 1 (25 [0.6, 80.6]) n (%, [95% CI]). The CRi ([5]; All patients, 80 mg (n = 4)) was 0 n (%, [95% CI]), the CRp ([5]; All patients, 80 mg (n = 4)) was 0 n (%, [95% CI]) and the “ORR (CRc plus PR)” value ([5]; All patients, 80 mg (n = 4)) was 2 (50 [6.8, 93.2]) n (%, [95% CI]). For the same molecule, the PR ([5]; All patients, 80 mg (n = 4)) was 1 (25 [0.6, 80.6]) n (%, [95% CI]), the CR ([5]; All patients, 120 mg (n = 2)) was 0 n (%, [95% CI]) and the “CRc (CR plus CRp plus CRi)” value ([5]; All patients, 120 mg (n = 2)) was 1 (50 [1.3, 98.7]) n (%, [95% CI]). The CRi ([5]; All patients, 120 mg (n = 2)) was 1 (50 [1.3, 98.7]) n (%, [95% CI]), the CRp ([5]; All patients, 120 mg (n = 2)) was 0 n (%, [95% CI]) and the “ORR (CRc plus PR)” value ([5]; All patients, 120 mg (n = 2)) was 1 (50 [1.3, 98.7]) n (%, [95% CI]). The PR ([5]; All patients, 120 mg (n = 2)) was 0 n (%, [95% CI]), the CR ([5]; All patients, 200 mg (n = 7)) was 0 n (%, [95% CI]) and the “CRc (CR plus CRp plus CRi)” value ([5]; All patients, 200 mg (n = 7)) was 4 (57.1 [18.4, 90.1]) n (%, [95% CI]). The CRi ([5]; All patients, 200 mg (n = 7)) was 1 (14.3 [0.4, 57.9]) n (%, [95% CI]), the CRp ([5]; All patients, 200 mg (n = 7)) was 3 (42.9 [9.9, 81.6]) n (%, [95% CI]) and the “ORR (CRc plus PR)” value ([5]; All patients, 200 mg (n = 7)) was 4 (57.1 [18.4, 90.1]) n (%, [95% CI]). The PR ([5]; All patients, 200 mg (n = 7)) was 0 n (%, [95% CI]), the CR ([5]; All patients, 300 mg (n = 2)) was 0 n (%, [95% CI]) and the “CRc (CR plus CRp plus CRi)” value ([5]; All patients, 300 mg (n = 2)) was 0 n (%, [95% CI]). The CRi ([5]; All patients, 300 mg (n = 2)) was 0 n (%, [95% CI]), the CRp ([5]; All patients, 300 mg (n = 2)) was 0 n (%, [95% CI]) and the “ORR (CRc plus PR)” value ([5]; All patients, 300 mg (n = 2)) was 0 n (%, [95% CI]). The PR ([5]; All patients, 300 mg (n = 2)) was 0 n (%, [95% CI]), the CRc ([5]; FAS, all doses, 7 of 19 patients, 95% CI: 16.3, 61.6) was 36.8% and the ORR ([5]; FAS, all doses, n = 9/19, 95% CI: 24.4, 71.1) was 47.4%. For the same molecule, the “Median duration of CRc” value ([5]; FAS, 95% CI: 28.0, 116.0) was 86.5 days, the “Median duration of remission” value ([5]; FAS, 95% CI: 28.0, 139.0) was 113.5 days and the CR [5, 10] was 1 (9.1 [0.2, 41.3]) n (%, [95% CI]). The “CRc (CR plus CRp plus CRi)” value [5, 10] was 3 (27.3 [6.0, 61.0]) n (%, [95% CI]), the CRi [5, 10] was 0 n (%, [95% CI]) and the CRp [5, 10] was 2 (18.2 [2.3, 51.8]) n (%, [95% CI]). The “ORR (CRc plus PR)” value [5, 10] was 4 (36.4 [10.9, 69.2]) n (%, [95% CI]), the PR [5, 10] was 1 (9.1 [0.2, 41.3]) n (%, [95% CI]) and the CRc ([5]; FLT3 mutation-positive patients (n = 5), 95% CI: 14.7, 94.7) was 60%. For the same molecule, the ORR ([5]; FLT3 mutation-positive patients (n = 5), 95% CI: 28.4, 99.5) was 80%, the CR [5, 11] was 0 n (%, [95% CI]) and the “CRc (CR plus CRp plus CRi)” value [5, 11] was 1 (100 [2.5, 100]) n (%, [95% CI]). The CRi [5, 11] was 1 (100 [2.5, 100]) n (%, [95% CI]), the CRp [5, 11] was 0 n (%, [95% CI]) and the “ORR (CRc plus PR)” value [5, 11] was 1 (100 [2.5, 100]) n (%, [95% CI]). For the same molecule, the PR [5, 11] was 0 n (%, [95% CI]), the CR [5, 12] was 0 n (%, [95% CI]) and the “CRc (CR plus CRp plus CRi)” value [5, 12] was 0 n (%, [95% CI]). The CRi [5, 12] was 0 n (%, [95% CI]), the CRp [5, 12] was 0 n (%, [95% CI]) and the “ORR (CRc plus PR)” value [5, 12] was 0 n (%, [95% CI]). The PR [5, 12] was 0 n (%, [95% CI]), the CR [5, 13] was 0 n (%, [95% CI]) and the “CRc (CR plus CRp plus CRi)” value [5, 13] was 0 n (%, [95% CI]). For the same molecule, the CRi [5, 13] was 0 n (%, [95% CI]), the CRp [5, 13] was 0 n (%, [95% CI]) and the “ORR (CRc plus PR)” value [5, 13] was 1 (100 [2.5, 100]) n (%, [95% CI]). The PR [5, 13] was 1 (100 [2.5, 100]) n (%, [95% CI]), the CR [5, 14] was 0 n (%, [95% CI]) and the “CRc (CR plus CRp plus CRi)” value [5, 14] was 2 (100 [15.8, 100]) n (%, [95% CI]). For the same molecule, the CRi [5, 14] was 1 (50 [1.3, 98.7]) n (%, [95% CI]), the CRp [5, 14] was 1 (50 [1.3, 98.7]) n (%, [95% CI]) and the “ORR (CRc plus PR)” value [5, 14] was 2 (100 [15.8, 100]) n (%, [95% CI]). For the same molecule, the PR [5, 14] was 0 n (%, [95% CI]), the “Median duration of CRc” value ([5]; FLT3 mutation-positive patients, 95% CI: 30.0, 116.0) was 63.0 days and the “Median duration of remission” value ([5]; FLT3 mutation-positive patients, 95% CI: 30.0, not evaluable) was 89.5 days. For the same molecule, the “CR with incomplete platelet recovery” value [5, 15] was 20%, the “partial remission (PR)” value [5, 15] was 20% and the “CR with incomplete hematologic recovery” value ([5]; patients with mutated FLT3 (n = 5), 2 patients) was 40%. The CR [5, 16] was 9.1%, the PR [5, 16] was 9.1% and the “CR with incomplete platelet recovery” value ([5]; patients with wild-type FLT3 (n = 11), 2 patients) was 18.2%. For the same molecule, the CRc ([5]; patients without FLT3 mutations (n = 11), 95% CI: 6.0, 61.0) was 27.3%, the ORR ([5]; patients without FLT3 mutations (n = 11), 95% CI: 10.9, 69.2) was 36.4% and the “Median duration of CRc” value ([5]; patients without FLT3 mutations, 95% CI: 28.0, 111.0) was 69.5 days. For the same molecule, the “Median duration of remission” value ([5]; patients without FLT3 mutations, 95% CI: 28.0, 127.0) was 111.0 days, the “accumulation relative to baseline” value ([6]; after multiple dose administration) was roughly 8 fold and the half-life ([6]; human, plasma, oral) was 84 to 126 h. The Tmax ([6]; human, plasma, oral, Median tmax, after administration of single or multiple doses) was 3 to 7 h, the “achievement of steady-state gilteritinib plasma concentrations (mean trough concentrations)” value ([6]; once-daily dosing, Day 1 Cycle 1 through Day 1 Cycle 2) was “by Day 15 Cycle 1” and the exposure versus dose ([6]; single-dose and multiple-dose) was “increased in a dose‐proportional manner”. The “inhibition of anaplastic lymphoma kinase” value [7] was “robust inhibitor”, the “inhibition of leukocyte receptor tyrosine kinase” value [8] was “robust inhibitor” and the “inhibition of FLT3” value (FLT3) was “robust inhibitor”. For the same molecule, the “possible treatment-related prolongation of the QTcF interval” value ([9]; 1 patient, 40 mg/d dose cohort) was 4.2%, the “prolonged QT interval identified as an AE” value ([9]; 2 patients (20 mg/d and 40 mg/d)) was 8.3% and the “patients with maximum QTcF change of >30 ms” value ([9]; 5 of 22 evaluable patients) was 22.7%. The “patients with prolonged QT interval of >450 ms (QTcF)” value ([9]; 9 of 24 patients) was 37.5%, the “maximum postbaseline QTcF change from baseline” value [9, 17] was 65 ms and the “mean maximum postbaseline QTcF” value [9, 17] was 486 ms. The “inhibitory effect on c-Kit” value (c-Kit) was “minimal inhibitory effect”.
